According to ChEMBL document CHEMBL1926680, “The de-guanidinylated derivative of peramivir remains a potent inhibitor of influenza neuraminidase” (Bioorg Med Chem Lett, 2011):
Calls of active or inactive are those of the source. No cut-off for these calls is given here.

How the values were obtained:
Neuraminidase = Neuraminidase (Influenza A virus, UniProt B4URF0); test: Inhibition of influenza A virus neuraminidase
Influenza A virus [1] = test: Antiviral activity against NP40-inactivated Influenza A virus (A/Brisbane/59/2007(H1N1)) preincubated with virus for 10 mins by viral hemagglutinination titter assay; type: functional, organism-based
In short: (§1)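 Inhibitor dilutions were incubated for 10 min at room temperature with 0.2% NP40-inactivated virus, diluted to match the activity of 1000 ng/mL recombinant enzyme stock. The 4-methylumbelliferyl sialic acid substrate was then added in Tris/CaCl2/NaCl buffer, pH 7.5. Neuraminidase activity was read fluorimetrically (ex 365, em 445 nm), and IC50 was taken from the dose–response curve.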

Influenza A virus [2] = test: Antiviral activity against NP40-inactivated Influenza A virus (A/Brisbane/59/2007(H1N1)) preincubated with virus for 2 hrs by viral hemagglutinination titter assay; type: functional, organism-based
In short: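 The virus assay used 0.2% NP40-inactivated virus, diluted to match the activity of 1000 ng/mL recombinant enzyme stock, with inhibitor preincubation lengthened to 2 h at room temperature before the 4-methylumbelliferyl substrate was added. Reaction was in pH 7.5 Tris/CaCl2/NaCl buffer, with fluorescence read at ex 365/em 445 nm. IC50 came from dose–response.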

[3] = target: Neuraminidase (Influenza A virus (strain A/Brevig Mission/1/1918 H1N1) (Influenza Avirus (strain A/South Carolina/1/1918 H1N1)), UniProt Q9IGQ6); test: Inhibition of Influenza A virus (A/Brevig Mission/1/1918(H1N1)) recombinant soluble neuraminidase using 2'-4(methylumbelliferyl)-alpha-D-N-acetylneuraminic acid substrate by fluorimetric assay
In short: (§2)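 Recombinant soluble neuraminidase (400 ng/mL final) in 50 mM Tris, 5 mM CaCl2, 200 mM NaCl, pH 7.5, was mixed with a range of inhibitor concentrations and 2'-4-methylumbelliferyl substrate (200 µM final, 1.5% total DMSO). Fluorescence (ex 365 nm, em 445 nm) was followed over 5 min, and IC50 was taken from the full dose–response curve.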

[4] = target: Neuraminidase (Influenza A virus (strain A/Brevig Mission/1/1918 H1N1) (Influenza Avirus (strain A/South Carolina/1/1918 H1N1))) (UniProt Q9IGQ6); test: Inhibition of Influenza A virus (A/Brevig Mission/1/1918(H1N1)) recombinant neuraminidase by dose responsive study; in short: as §2
[5] = target: Neuraminidase (Influenza A virus) (UniProt B4URF0); test: Inhibition of NP40-inactivated Influenza A virus (A/Brisbane/59/2007(H1N1)) neuraminidase after 10 mins by dose responsive study; in short: as §1
[6] = target: Neuraminidase (Influenza A virus (strain A/Brevig Mission/1/1918 H1N1) (Influenza Avirus (strain A/South Carolina/1/1918 H1N1))) (UniProt Q9IGQ6); test: Competitive inhibition of Influenza A virus (A/Brevig Mission/1/1918(H1N1)) recombinant soluble neuraminidase at 3.75 to 15 nM using 2'-4(methylumbelliferyl)-alpha-D-N-acetylneuraminic acid substrate by fluorimetric based Lineweaver-Burk plot analysis
In short: (§3)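 For kinetics, substrate working solution was serially diluted in assay buffer (50 mM Tris, 5 mM CaCl2, 200 mM NaCl, pH 7.5) containing 4% DMSO. Recombinant soluble neuraminidase reaction progress was followed fluorimetrically (ex 365, em 445 nm) for 10 min at several substrate and inhibitor concentrations to derive Ki.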

[7] = target: Neuraminidase (Influenza A virus (strain A/Brevig Mission/1/1918 H1N1) (Influenza Avirus (strain A/South Carolina/1/1918 H1N1))) (UniProt Q9IGQ6); test: Competitive inhibition of Influenza A virus (A/Brevig Mission/1/1918(H1N1)) recombinant soluble neuraminidase at 3.75 to 15 nM using 2'-4(methylumbelliferyl)-alpha-D-N-acetylneuraminic acid substrate by fluorimetric based Michaelis-Menten equation analysis; in short: as §3
[8] = target: Neuraminidase (Influenza A virus (strain A/Brevig Mission/1/1918 H1N1) (Influenza Avirus (strain A/South Carolina/1/1918 H1N1))) (UniProt Q9IGQ6); test: Competitive inhibition of Influenza A virus (A/Brevig Mission/1/1918(H1N1)) recombinant soluble neuraminidase at 0.7 to 3 nM using 2'-4(methylumbelliferyl)-alpha-D-N-acetylneuraminic acid substrate by fluorimetric based Lineweaver-Burk plot analysis
In short: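 Recombinant soluble neuraminidase (1000 ng/mL stock, 400 ng/mL in well) in 50 mM Tris pH 7.5, 200 mM NaCl, 5 mM CaCl2. The 4-methylumbelliferyl sialic acid substrate working solution was serially diluted in buffer with 4% DMSO. Reaction progress was read by fluorescence (ex 365, em 445 nm) over 10 min across several substrate and inhibitor concentrations. Substrate-only controls were run.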

[9] = target: Neuraminidase (Influenza A virus (strain A/Brevig Mission/1/1918 H1N1) (Influenza Avirus (strain A/South Carolina/1/1918 H1N1))) (UniProt Q9IGQ6); test: Competitive inhibition of Influenza A virus (A/Brevig Mission/1/1918(H1N1)) recombinant soluble neuraminidase at 0.7 to 3 nM using 2'-4(methylumbelliferyl)-alpha-D-N-acetylneuraminic acid substrate by fluorimetric based Michaelis-Menten equation analysis; in short: as §3

Sequence of Neuraminidase (Influenza A virus (strain A/Brevig Mission/1/1918 H1N1) (Influenza Avirus (strain A/South Carolina/1/1918 H1N1))) (Q9IGQ6 whole entry): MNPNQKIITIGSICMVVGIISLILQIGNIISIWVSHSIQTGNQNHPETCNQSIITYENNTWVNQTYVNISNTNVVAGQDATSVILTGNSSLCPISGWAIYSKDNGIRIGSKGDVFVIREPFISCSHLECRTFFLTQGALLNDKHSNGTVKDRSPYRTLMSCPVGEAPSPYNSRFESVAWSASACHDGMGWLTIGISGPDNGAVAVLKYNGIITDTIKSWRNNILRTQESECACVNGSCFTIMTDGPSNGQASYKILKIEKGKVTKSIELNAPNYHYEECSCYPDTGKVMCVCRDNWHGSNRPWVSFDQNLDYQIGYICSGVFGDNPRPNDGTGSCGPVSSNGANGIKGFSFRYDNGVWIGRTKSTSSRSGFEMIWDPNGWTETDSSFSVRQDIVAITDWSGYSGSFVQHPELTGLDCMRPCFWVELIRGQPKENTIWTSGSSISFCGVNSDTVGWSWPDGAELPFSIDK
Sequence of Neuraminidase (Influenza A virus (strain A/Brevig Mission/1/1918 H1N1) (Influenza Avirus (strain A/South Carolina/1/1918 H1N1)), UniProt Q9IGQ6) (Q9IGQ6 whole entry): as above
Sequence of Neuraminidase (B4URF0 whole entry): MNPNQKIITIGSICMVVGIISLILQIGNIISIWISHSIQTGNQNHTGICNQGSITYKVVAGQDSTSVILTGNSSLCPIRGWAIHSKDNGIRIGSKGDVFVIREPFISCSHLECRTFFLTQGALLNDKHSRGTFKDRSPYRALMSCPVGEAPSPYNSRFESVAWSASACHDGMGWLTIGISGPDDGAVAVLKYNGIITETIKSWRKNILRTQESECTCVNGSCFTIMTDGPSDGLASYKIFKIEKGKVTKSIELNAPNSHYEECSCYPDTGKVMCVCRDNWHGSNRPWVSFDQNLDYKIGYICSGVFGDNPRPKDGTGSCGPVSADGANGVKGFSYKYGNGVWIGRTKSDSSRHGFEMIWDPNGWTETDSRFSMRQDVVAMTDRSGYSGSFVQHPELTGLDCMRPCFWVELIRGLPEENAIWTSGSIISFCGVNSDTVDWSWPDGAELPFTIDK
Sequence of Neuraminidase (Influenza A virus) (B4URF0 as listed by the source): as the sequence (B4URF0 whole entry) above

SMILES | IC50 (Neuraminidase) [µM] | IC50 (Influenza A virus [1]) [µM] | IC50 [3] [µM] | Ki [3] [µM] | inhibition [4] | inhibition [5] | also measured
CCOC(=O)C1=C[C@@H](OC(CC)CC)[C@H](NC(C)=O)[C@@H](N)C1 [OSELTAMIVIR] | 0.001 | – | – | – | – | – | –
CCC(CC)[C@H](NC(C)=O)[C@@H]1[C@H](O)[C@@H](C(=O)O)C[C@H]1N | – | 0.0073 | 0.0177 | 0.0075 | Dose-dependent effect | Dose-dependent effect | IC50 (Influenza A virus [2]): 0.0022 µM; inhibition [6]: Active; inhibition [7]: Active
N=C(N)N[C@H]1CC[C@@](O)(C(=O)O)C1 | – | – | 4000 | – | – | – | –
CCOC(=O)C1=C[C@@H](OC(CC)CC)[C@H](NC(C)=O)[C@@H](NC(=N)N)C1 | 0.0005 | – | – | – | – | – | –
CCC(CC)[C@H](NC(C)=O)[C@@H]1[C@H](O)[C@@H](C(=O)O)C[C@H]1NC(=N)N [PERAMIVIR ANHYDROUS] | – | 0.00086 | 0.0034 | 0.00083 | Dose-dependent effect | Dose-dependent effect | inhibition [8]: Active; inhibition [9]: Active
N[C@H]1CC[C@@](O)(C(=O)O)C1 | – | – | 37000 | – | – | – | –
